From publication PMC4503318 (Chemistry & biology, 2015)
Where two headings read alike, the source gives them in different places.

Tests used:
PfLysRS [1] = biological target: T1, PfLysRS (Plasmodium falciparum, UniProt Q8IDJ8); assay: Thermal shift assay, PfLysRS; type: binding, P. falciparum
HsLysRS = HsLysRS (Homo sapiens, UniProt Q15046); assay: Thermal shift assay, HsLysRS; type: binding
Pf-like human LysRS = Pf-like human LysRS (Homo sapiens, UniProt Q15046, P300T/Q321V/T337S); assay: Thermal shift assay, Pf-like human LysRS; type: binding
Outline: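 Pf-like human LysRS (residues 70-584) was co-expressed in E. coli BL21(DE3) with His-tagged AIMP2/p38 1-36 and purified by Ni affinity and gel filtration. A 2× mix held 4 μM protein in Tris-HCl pH 8.0/NaCl/DTT, plus 40 μM test compound, 1 mM lysine, 40 μM ATP or 2 mM CaCl2. It sat 30 min at room temperature, then was chilled and mixed 1:1 with dye. Fluorescence was read during heating from 10 to 90 °C at 1 °C/min, averaging 8 curves. Tm was fitted by Levenberg-Marquardt. Kd was extrapolated to 25 °C, assuming 62760 J/mol binding enthalpy. Kd was not determined for negative ΔTm.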

Colletotrichum acutatum = settings: CP at 30 μM; ref Wang et al., 2013; cited from earlier work
Colletotrichum fragariae = settings: CP at 30 μM; ref Wang et al., 2013; cited from earlier work
[2] = test system: Colletotrichum gloeosporioides; settings: CP at 30 μM; ref Wang et al., 2013; cited from earlier work
Phomopsis viticola = settings: CP at 30 μM; ref Wang et al., 2013; cited from earlier work
[3] = test system: blood- and liver- stage Plasmodium falciparum parasite forms; settings: Plasmodium parasites compared to mammalian cells; ref Hoepfner et al., 2012; cited from earlier work
human cells = settings: ref Hoepfner et al., 2012; cited from earlier work
PfLysRS [4] = biological target: T1, PfLysRS; settings: yeast-growth-based assay; ref Hoepfner et al., 2012; cited from earlier work
[5] = test system: yeast LysRS Q324V and T340S; settings: Q324V and T340S mutations of yeast LysRS; ref Hoepfner et al., 2012; cited from earlier work
E. coli = settings: up to 100 μg/ml CP; ref Anke, 1979; cited from earlier work
IleRS = settings: ref Hughes and Mellows, 1980; cited from earlier work
[6] = HsLysRS, ligand alone (no lysine co-ligand for ATP/CP)
[7] = Pf-like human LysRS, ligand alone (no lysine co-ligand for ATP/CP)
[8] = Pf-like human LysRS, with lysine
[9] = PfLysRS, ligand alone (no lysine co-ligand), estimated from ΔTm, 25°C

Chain of HsLysRS (Q15046 70-584): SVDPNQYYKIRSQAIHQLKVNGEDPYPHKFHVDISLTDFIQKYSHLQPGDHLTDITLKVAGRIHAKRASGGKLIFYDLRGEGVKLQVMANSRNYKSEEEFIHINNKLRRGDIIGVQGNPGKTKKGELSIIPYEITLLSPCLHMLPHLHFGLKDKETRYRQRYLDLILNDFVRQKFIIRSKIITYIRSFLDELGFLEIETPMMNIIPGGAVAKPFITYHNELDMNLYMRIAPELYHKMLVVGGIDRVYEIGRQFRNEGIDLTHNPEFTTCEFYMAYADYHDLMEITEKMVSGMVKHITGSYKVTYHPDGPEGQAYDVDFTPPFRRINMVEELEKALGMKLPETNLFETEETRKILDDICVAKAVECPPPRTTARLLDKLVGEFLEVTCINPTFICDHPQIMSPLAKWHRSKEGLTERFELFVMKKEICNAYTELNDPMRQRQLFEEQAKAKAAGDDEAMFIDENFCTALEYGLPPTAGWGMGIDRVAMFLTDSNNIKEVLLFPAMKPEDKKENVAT
Chain of HsLysRS (Q13155 1-36 partner limits assumed): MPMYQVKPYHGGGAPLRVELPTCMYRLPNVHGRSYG
Chain of Pf-like human LysRS (Q15046 70-584 P300T/Q321V/T337S): as the sequence (Q15046 70-584) above, with P231T, Q252V, T268S counted along it
Chain of Pf-like human LysRS (Q13155 1-36 partner limits assumed): as the sequence (Q13155 1-36 partner limits assumed) above

Molecule `Nc1ncnc2c1ncn2[C@@H]1O[C@H](COP(=O)(O)OP(=O)(O)OP(=O)(O)O)[C@@H](O)[C@H]1O` [ATP] has a ΔTm (PfLysRS [1]; PfLysRS, with lysine) of 0.6 °C, a ΔTm (HsLysRS; [6]) of -0.2 °C and a ΔTm (HsLysRS; HsLysRS, with lysine) of 0.9 °C. For the same molecule, the Kd (HsLysRS; HsLysRS, with lysine, estimated from ΔTm, 25°C) was 2.8 µM, the ΔTm (Pf-like human LysRS; [7]) was -0.9 °C and the ΔTm (Pf-like human LysRS; [8]) was 0.9 °C. The Kd (Pf-like human LysRS; Pf-like human LysRS, with lysine, estimated from ΔTm, 25°C) was 2.2 µM.
For `C[C@H]1CCC[C@H](C[C@H]2Cc3cc(O)cc(O)c3C(=O)O2)O1` [CP, cladosporin], the Kd (PfLysRS [1]; PfLysRS, K-CP (with lysine)) was about 0.0024 µM, the Kd (PfLysRS [1]; [9]) was 1.5 µM and the Kd (PfLysRS [1]; PfLysRS, with lysine, estimated from ΔTm, 25°C) was 0.0024 µM. For the same molecule, the “binding affinity tighter than in HsLysRS” value (PfLysRS [1]; PfLysRS vs HsLysRS, with lysine) was 1375 fold, the “stabilization by CP together with lysine relative to CP-alone” value (PfLysRS [1]; PfLysRS, 17.1 °C vs 2.4 °C) was 7 fold and the “stabilization effect with non-cognate amino acids” value (PfLysRS [1]; PfLysRS, CP, lysine replaced with any of the other 19 non-cognate amino acids) was “did not yield stabilization effect”. For the same molecule, the “increase of binding affinity by the presence of lysine” value (PfLysRS [1]; PfLysRS, Kd with lysine vs no lysine) was 625 fold, the ΔTm at 40 µM (PfLysRS [1]; read-out: ΔTm) was 2.4 °C and the Kd (HsLysRS) was 3.3 µM. For the same molecule, the “stabilization effect (melting temperature)” value (HsLysRS; HsLysRS, CP even with the presence of lysine) was under 2 °C, the ΔTm (HsLysRS; [6]) was -0.8 °C and the ΔTm (HsLysRS; HsLysRS, with lysine) was 0.3 °C. For the same molecule, the Kd (Pf-like human LysRS) was 2.1 µM, the “stabilization effect (melting temperature)” value (Pf-like human LysRS; Pf-like human LysRS, CP even with the presence of lysine) was under 2 °C and the ΔTm (Pf-like human LysRS; [7]) was -1.1 °C. The ΔTm (Pf-like human LysRS; [8]) was 1.0 °C, the inhibition of growth (Colletotrichum acutatum) was “over 80%” and the inhibition of growth (Colletotrichum fragariae) was “over 80%”. For the same molecule, the inhibition of growth [2] was “over 80%”, the inhibition of growth (Phomopsis viticola) was “over 80%” and the “selectivity index (IC50/CC50)” value [3] was over 111. The “effect on the growth of human cells” value (human cells) was “little effect”, the “potency against PfLysRS relative to HsLysRS or yeast LysRS” value (PfLysRS [4]) was 1000 fold and the “increase of sensitivity for CP inhibition” value [5] was 40 fold. For the same molecule, the “effect on growth of E. coli” value (E. coli) was “not affected”.
`NCCCC[C@H](N)C(=O)O` [Lysine, L-lysine] showed a Kd (PfLysRS [1]; [9]) of 34.1 µM, a ΔTm at 1000 µM (PfLysRS [1]; read-out: ΔTm) of 2.7 °C and a Kd (HsLysRS) of 84.9 µM. For the same molecule, the ΔTm (HsLysRS) was 0.1 °C and the ΔTm (Pf-like human LysRS; [7]) was -0.2 °C.
For `C/C(=C\C(=O)OCCCCCCCCC(=O)O)C[C@@H]1OC[C@H](C[C@@H]2O[C@H]2[C@@H](C)[C@H](C)O)[C@@H](O)[C@H]1O` [mupirocin], the “selectivity for pathogenic over mammalian IleRS” value (IleRS) is listed as “about 8000 fold”.
